Assay outcomes from PubChem.
Compounds with a hit are over-represented: about 4.9% of the library has one in this group of screens.
APP 5'UTR act = activators of APP 5'UTR luciferase reporter, primary screen, SH-SY5Y cells; SH-SY5Y APP 5'UTR luciferase reporter, luminescence; zero percent = DMSO vehicle wells; activation, % at 2 µM; actives 1% (n = 190,000); AID 1276, 2008;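 active = activation above a set limit, based on mean plus 3 SD of controls, cut at about 140% in these data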
STAT1 inh = STAT1 signaling inhibitors, primary screen, cell-based, HTS, luciferase reporter | actives 0.35% (n = 200,000) | inhibition, % at 5.5 µM | AID 920, 2007 | NIH 3T3 STAT1-luciferase reporter, IFN-gamma, luminescence;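 active = inhibition above a set limit, the mean inhibition across all tested compounds plus 3 SD, cut at about 34% in these data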;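 also: 0% = IFN-gamma with DMSO and 100% = IFN-gamma with 300 µM nifuroxazide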
STAT3 inh = IL-6 driven STAT3 reporter inhibitors, primary screen, U3A cells, luciferase, luminescence, MLSCN library; IL-6 STAT3-luciferase reporter; host cell line lacks STAT1; inhibition, % at 5.5 µM; actives 0.89% (n = 190,000);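 active = inhibition above the mean inhibition across all screened compounds plus 3 SD, cut at about 44% in these data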;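 also: 0% = DMSO only wells and 100% = 100 µM nifuroxazide control wells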
STAT3 act = IL-6 driven STAT3 reporter potentiators, primary screen, U3A cells, luciferase, luminescence, MLSCN library; IL-6 STAT3-luciferase reporter; 100% = signal with IL-6 EC80 alone; activation (% of control), % at 5.6 µM; actives 0.91% (n = 190,000);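 active = activation above the screen-wide mean of compound activation plus 3 SD, cut at about 130% in these data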;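 also: 0% = background luminescence of wells with medium and substrate only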
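Material: human U3A cells carrying STAT3-luciferase construct. Measured by: reporter luminescence signal. Timing: compound 1 h, then IL-6 6 h at 37 °C.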
NF-kB neuron act = activators of NF-kB expression in neurons, primary screen, cell-based, HTS; fold change at 12.5 µM; human neuronal cells, NF-kB reporter expression; stronger effect = higher value; AID 1239, 2008; actives 1.6% (n = 190,000); in the data active = fold change above about 3.3
STAT1 activator = STAT1 signaling activators, primary screen, cell-based, HTS, luciferase reporter | activation (% of control), % at 5.5 µM | actives 2.6% (n = 200,000) | NIH 3T3 STAT1-luciferase reporter, IFN-gamma, luminescence; 100% = IFN-gamma alone, no compound;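 active = activation above the screen-wide mean activation plus 3 SD, cut at about 130% in these data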;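 also: raw ratio to IFN-gamma control signal so 100% means no change and 0% no light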
STAT1 activ conf = STAT1 signaling activators, confirmation, cell-based, HTS, luciferase reporter; actives 97% (n = 1,200); shares compounds with STAT1 activator; NIH 3T3 STAT1-luciferase reporter, IFN-gamma potentiation, luminescence; 100% = IFN-gamma EC80 alone, no compound; activation (% of control), % at 5.7 µM;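 active = activation above a set limit carried over from the earlier primary STAT1 screen, cut at about 140% in these data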;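 also: simple ratio to median IFN-gamma plus DMSO wells so 0% means no light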
NFkB act = NF-kB reporter activators, TNF-alpha stimulated, counter-screen for STAT1 activator project, cell-based, HEK293T, luciferase luminescence. shares compounds with STAT1 activator. 100% = TNF-alpha with vehicle only. activation (% of control), % at 5.7 µM. actives 43% (n = 1,200);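 active = activation above the mean of solvent-only control wells plus 3 SD, set per campaign, cut at about 130% in these data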;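 also: TNF-alpha given at a submaximal dose yielding about 80% of full reporter signal; values are well signal over median control so 100% means no change and 0% no light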
STAT3 act 2 = STAT3 reporter activation by STAT1 hits, confirmation, counter-screen for STAT1 activator project, U3A cells, luciferase, luminescence; shares compounds with STAT1 activator; IL-6; cells lack STAT1; 100 = IL-6 alone, no compound effect; activation (% of control), % at 5.7 µM; actives 46% (n = 1,200);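 active = activation above the solvent-only control well mean plus 3 SD, set per plate batch, cut at about 110% in these data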;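 also: 0% = no luminescence and 100% = median IL-6 plus DMSO wells; higher means more STAT3 reporter activation so hits are non-selective activators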
* = called active by the depositor; x = no result given.

SMILES	APP 5'UTR act	STAT1 inh	STAT3 inh	STAT3 act	NF-kB neuron act	STAT1 activator	STAT1 activ conf	NFkB act	STAT3 act 2
CCn1c(CNc2cccc(C(F)(F)F)c2)n[nH]c1=S	0.0	-8.2	9.0	94.3	1.17	105.7	x	x	x
CCCCOC(=O)Nc1nc2ccccc2s1	12.0	-58.1	27.7	79.2	5.42*	153.0*	213.2*	133.1	105.0
CNC(=O)c1c(NC(=O)c2nc3ccccc3s2)sc2c1CCC2	78.8	-75.8	-27.3	131.1	0.52	168.7*	189.4*	136.0*	132.6*
Cc1cccc(-c2noc(Cc3ccc(Cl)cc3)n2)c1	30.0	-14.8	-2.4	105.6	1.77	113.5	x	x	x
COCCN(C)C(=O)CC1C(=O)NCCN1CC(c1ccccc1)c1ccccc1 (stereo unspecified)	3.9	-6.0	11.0	95.3	1.29	105.6	x	x	x
Cc1cccnc1Nc1nc(-c2ccc(O)cc2)cs1	84.0	-55.2	10.4	96.0	7.36*	151.1*	204.7*	141.4*	110.8*
Cc1ccc(Nc2nc(-c3ccncc3)cs2)cc1	128.8	-78.8	-1.1	101.4	2.9	174.6*	214.6*	137.0*	125.9*
Cc1ccc2c(c1)-c1nc3ccccc3cc1C2=NC1CCCCC1	102.8	-79.6	-3.5	98.7	3.68*	172.5*	201.1*	131.2	123.1*
CC1=CC(=C2C(=O)c3ccccc3C2=O)C=C(C)N1Cc1ccco1	128.3	-70.8	14.5	89.7	4.63*	164.9*	178.1*	133.8*	109.3
O=C(CC1CCCCC1)Nc1nc2ccccc2s1	133.2	-59.5	-8.4	110.3	3.05	155.0*	184.1*	133.9*	119.7*
CCOc1ccc(NC(=O)c2ccco2)c([N+](=O)[O-])c1	98.6	-71.7	2.1	99.0	6.02*	164.2*	190.9*	136.0*	110.0
Cc1nc2ccc(-c3nc4ccccc4o3)cc2[nH]1	142.9*	-104.3	35.5	71.9	6.98*	195.4*	231.8*	121.4	98.3
COCCn1c(SCC(=O)NCc2ccc3c(c2)OCO3)nc2ccccc2c1=O	1.8	-5.4	16.6	94.0	1	103.3	x	x	x
CC(=O)c1ccc(NC(=O)C(C)NCc2ccccc2Cl)cc1 (stereo unspecified)	51.1	-4.9	7.4	97.7	0.96	104.5	x	x	x
CC(C)OC(=O)/C(=C\c1cccc2ccccc12)NC(=O)c1ccccc1	0.8	-2.0	-11.3	108.2	0.82	101.7	x	x	x
COc1ccc(NC(=O)NC23CC4CC(CC(C4)C2)C3)cc1OC	7.0	0.2	1.0	107.9	1.4	94.6	x	x	x
CCOc1ccccc1-c1nc(-c2ccc(C)nc2OC)no1	79.7	-57.7	7.6	95.1	2.18	152.8*	167.2*	132.8	113.6*
Cc1cccnc1NC(=O)c1c(O)c2cccc3c2n(c1=O)CCC3	-21.9	0.6	-0.3	105.9	1.02	100.6	x	x	x
COP(=O)(OC)C(Nc1ccc(C)cc1)c1ccc([N+](=O)[O-])cc1 (stereo unspecified)	19.8	-4.3	-14.1	109.6	1.42	103.8	x	x	x
Cc1ccsc1/C=N\NC(=O)c1cc(C(C)(C)C)[nH]n1	84.6	-60.4	-6.3	114.7	2.17	156.0*	171.3*	128.6	117.5*
O=C(Cn1cnc2ccccc21)N/N=C/C(Br)=C/c1ccccc1	-2.8	13.3	18.9	81.4	1.45	87.9	x	x	x
O=C(NC1=NCCS1)c1ccc(-c2ccc(Cl)cc2)o1	118.9	-60.7	21.9	84.3	4.62*	155.6*	186.9*	126.1	94.4
COc1cccc(NC(=O)/C=C/c2ccccc2[N+](=O)[O-])c1	137.8*	-60.5	-14.3	109.7	3.65*	153.8*	177.5*	136.6*	117.5*
NC(=O)c1ccccc1NC(=O)/C=C/C(=O)O	13.6	3.6	10.3	97.4	2.67	96.7	x	x	x
O=C(Cc1ccccc1[N+](=O)[O-])NCc1ccc(Cl)cc1	35.5	-14.5	-8.3	110.7	1.93	113.1	x	x	x
SMILES	APP 5'UTR act	STAT1 inh	STAT3 inh	STAT3 act	NF-kB neuron act	STAT1 activator	STAT1 activ conf	NFkB act	STAT3 act 2
COc1cc(CC(=O)OCC(=O)Nc2ccc(S(=O)(=O)N3CCCC3)cc2)cc(OC)c1OC	18.5	-0.6	0.4	106.2	1.31	100.5	x	x	x
Cc1cc(NCc2ccccn2)nc2ccccc12	-4.5	11.5	24.5	83.4	1.27	89.4	x	x	x
CC(=O)c1cccc(NS(=O)(=O)c2ccc(N/C=C\C(=O)c3ccc(C)cc3)cc2)c1	4.4	13.9	36.8	70.5	1	87.2	x	x	x
COc1cc(SC#N)ccc1N=Cc1c(C)[nH]n(-c2ccc(C)c(C)c2)c1=O	x	4.6	0.7	99.6	1	95.9	x	x	x
O=C(Nc1ccccn1)c1ccc2c(c1)OCO2	98.7	-27.8	15.5	89.1	2.69	125.2	x	x	x
Cc1nn(Cc2ccccc2Cl)c(C)c1C(=O)NCCN1C(=O)S/C(=C\c2ccccc2)C1=O	-2.4	-6.6	5.1	98.1	0.93	105.8	x	x	x
Cc1ccc(/C=[N+](\[O-])c2ccc(N(C)C)cc2)c2nsnc12	-60.9	-72.0	23.9	83.2	x	162.5*	199.0*	136.8*	106.5
COc1ccc(C2=NN(C(C#N)c3ccc(OC)cc3)C(c3ccccc3)C2)cc1 (stereo unspecified)	108.7	-79.9	1.0	99.9	5.98*	171.5*	127.5	128.6	99.8
Cc1ccc(Nc2ncc3c(n2)CC(C)(C)CC3=O)cc1	157.9*	-89.6	13.1	93.9	5.15*	179.0*	194.4*	138.7*	118.9*
O=[N+]([O-])c1ccc(Sc2cccc3cccnc23)cc1	16.9	-8.1	-4.0	103.5	1.19	107.4	x	x	x
